Screens as filed in PubChem.
KCNK3 inh = human KCNK3 channel inhibition, primary screen; actives 0.84% (n = 340,000); AID 602410; O14649; CHO-KCNK3 thallium flux, FluxOR fluorescence; hits give low values; B-score at 10 µM;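 active = B-score under library mean minus 4 SD, starting fluorescence ratio at most library mean plus 5 SD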;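 also: more negative B-score means stronger inhibition of thallium flux through KCNK3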
Target sequence (O14649 whole entry, looked up): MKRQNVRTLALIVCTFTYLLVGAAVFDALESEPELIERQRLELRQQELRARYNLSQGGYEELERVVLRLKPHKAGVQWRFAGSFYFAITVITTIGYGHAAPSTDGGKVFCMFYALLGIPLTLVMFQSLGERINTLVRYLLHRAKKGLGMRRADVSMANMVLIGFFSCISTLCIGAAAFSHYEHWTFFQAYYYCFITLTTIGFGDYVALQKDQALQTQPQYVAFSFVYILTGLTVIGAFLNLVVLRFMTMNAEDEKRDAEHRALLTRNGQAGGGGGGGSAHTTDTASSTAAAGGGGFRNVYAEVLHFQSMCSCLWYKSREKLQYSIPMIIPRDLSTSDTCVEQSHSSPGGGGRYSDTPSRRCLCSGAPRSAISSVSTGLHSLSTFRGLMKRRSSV
KCNK9 block = human KCNK9 channel inhibition. HEK293 KCNK9, FluxOR thallium flux fluorescence; hits give low values. B-score at 10 µM. actives 1.2% (n = 310,000);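 active = ratio B-score over 3 SD below the library mean, with starting fluorescence within 5 SD of its mean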;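 also: negative B-score means less thallium flux so channel inhibition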
Target sequence (Q9NPC2 whole entry, looked up): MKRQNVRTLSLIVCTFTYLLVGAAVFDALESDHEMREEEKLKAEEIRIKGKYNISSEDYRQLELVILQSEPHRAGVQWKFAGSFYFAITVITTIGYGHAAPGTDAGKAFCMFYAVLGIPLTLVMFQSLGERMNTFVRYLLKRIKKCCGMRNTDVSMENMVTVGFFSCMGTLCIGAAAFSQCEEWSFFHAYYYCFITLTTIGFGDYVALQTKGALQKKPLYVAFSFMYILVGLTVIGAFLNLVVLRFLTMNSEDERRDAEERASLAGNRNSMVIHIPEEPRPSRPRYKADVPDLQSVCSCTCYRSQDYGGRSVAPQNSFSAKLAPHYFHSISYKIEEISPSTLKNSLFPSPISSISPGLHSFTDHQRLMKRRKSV
hERG rescue = shields human hERG channel from block by proarrhythmic agents; actives 0.51% (n = 310,000); CHO-hERG, FluxOR thallium flux, dofetilide IC70 present; AID 1511; activation (rescue from dofetilide block), less the hit threshold, % at 10 µM;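 active = activation above the mean of controls blocked by dofetilide plus 5 SD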;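 also: thallium influx through hERG after potassium depolarization seen as dye fluorescence rise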
KCNQ1 block = blocks the human KCNQ1 potassium channel. P51787. CHO-K1 KCNQ1, FluxOR thallium flux fluorescence; hits give high values. B-score at 10 µM. actives 1.3% (n = 310,000);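 active = compounds whose thallium flux B-score, printed positive for inhibition, exceeds three library SD while starting fluorescence stays within three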;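 also: channel opened by potassium depolarization with thallium stimulus after 20 min compound exposure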
Kir21 inh = Kir2.1 (mouse) channel inhibition. HEK293-Kir2.1, FluxOR thallium flux fluorescence; hits give low values. AID 1672. B-score at 10 µM. actives 0.85% (n = 310,000). P35561;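 active = fluorescence ratio B-score at or below minus 3 SD of library scores, with starting-brightness B-score within 2 SD, cut at about -4.2 in these data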;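 also: channel flux triggered by added potassium and thallium sulfate stimulus; B-score of peak minus minimum fluorescence over baseline after thallium stimulus; more negative B-score means stronger Kir2.1 block with less thallium influx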
KCNQ1 act = potentiates or activates the human KCNQ1 potassium channel; P51787; actives 0.35% (n = 310,000); AID 2648; B-score at 10 µM; CHO-K1 KCNQ1, thallium flux FluxOR fluorescence; hits give high values;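 active = fluorescence ratio B-score, a plate-corrected score, at least three library SD, with initial intensity B-score within 5 SD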
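Assay system: CHO-K1 cells stably expressing KCNQ1. Medium: assay buffer for compound exposure, DMSO matched across wells. Timing: 37 °C overnight plating, 90-min dark dye load, 20-min compound pretreatment. Signal: kinetic FluxOR fluorescence, 10 s baseline plus 110 s post-stimulus.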
KCNK9 block conf = confirmation of human KCNK9 potassium channel inhibitors; shares compounds with KCNK9 block; HEK293 KCNK9 cells, FluxOR thallium flux fluorescence; inhibition, % at 10 µM; actives 43% (n = 4,900); AID 492992;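 active = thallium signal inhibited by more than 5 SD of the compound-free buffer control wells, on both duplicate plates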
Kir21 sel = selectivity of KCNK9 modulators against mouse Kir2.1; shares compounds with KCNK9 block; Kir2.1 cells, FluxOR thallium flux fluorescence; inhibition, % at 10 µM; actives 4% (n = 4,900); AID 492993;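 active = thallium signal drop more than 5 SD beyond the mean of the no-compound control wells, seen in both duplicate plates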;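 also: signal is fluorescence rise after thallium addition divided by baseline fluorescence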
HEK293 Tl ctr = second counter-screen for KCNK9 modulators: effect in non-induced cells | shares compounds with KCNK9 block | non-induced KCNK9-HEK293, FluxOR thallium flux | inhibition, % at 10 µM | actives 40% (n = 4,900);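 active = thallium signal drop beyond 5 SD of the untreated control mean, on both duplicate plates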
Large screens that a line does not name were inactive (follow-up assays come after a bar, where shown). Sampled rows, rich in hits. Any-hit rate of the full collection: about 3.7%.

COc1ccc(NC(=S)N(CCCN2CCOCC2)C(C)c2cc3cccc(OC)c3o2)cc1 (stereo unspecified)	none
Cc1ccc(-n2cccn2)c(CN2CCC(CO)(CCc3ccccc3)CC2)c1	none
CCOc1nc(NC2CCCCC2)nc(NC(C)(C)C)n1	none
Cc1cc(C(=O)OCC(=O)N(C)c2ccccc2)ccc1[N+](=O)[O-]	none
Cc1ccc(CCNC(=O)C(C)n2nc(C)c3c(C)n(-c4ccccc4)nc3c2=O)cc1 (stereo unspecified)	none
COc1ccc([C@H]2[C@H](C(=O)OC(C)(C)C)N3N=Cc4ccccc4C3C23C(=O)c2ccccc2C3=O)cc1OC (stereo partly specified)	none
COc1ccc(OCC(O)CNC(=O)c2sccc2Cl)cc1 (stereo unspecified)	none
CC(C)C[C@@]12C(=O)N(c3cccc(F)c3)C(=O)N1[C@H](c1ccc(Cl)cc1)[C@@H]1C(=O)N(C3CCCCC3)C(=O)[C@@H]12	none
CCOC(=O)Cc1c(C)nc2c(-c3ccccc3OC)c(C)nn2c1C	none | KCNK9 block conf inactive | Kir21 sel inactive | HEK293 Tl ctr inactive
COC(=O)c1cc(OC)c(OC)cc1NC(=S)N1CCN(C/C=C/c2ccccc2)CC1	none | KCNK9 block conf inactive | Kir21 sel inactive | HEK293 Tl ctr inactive
COc1ccc(C(=O)CSc2ccc(-c3ccc(C)cc3)nn2)cc1	none | KCNK9 block conf inactive | Kir21 sel inactive | HEK293 Tl ctr inactive
Cn1nnnc1Sc1ncnc2scc(-c3ccc(-c4ccccc4)cc3)c12	none (no result: KCNK9 block, hERG rescue, KCNQ1 block, Kir21 inh, KCNQ1 act)
O=C(CN1CCN(c2cccc(C(F)(F)F)c2)CC1)Nc1cccc(C(F)(F)F)c1	KCNQ1 block 9 | KCNK9 block conf inactive | Kir21 sel inactive | HEK293 Tl ctr inactive
CC(=O)c1ccc(OCc2cc(C(=O)N(C)C(C)c3nccs3)no2)cc1 (stereo unspecified)	none
O=C(COc1ccccc1C(=O)Nc1ccccc1)c1ccc(Br)cc1	KCNK9 block -9.55 | KCNK9 block conf 35.0% | Kir21 sel inactive | HEK293 Tl ctr inactive
Cc1c(C(=O)O)cccc1-c1ccc(/C=N/Nc2ccc(Br)cc2)o1	none | KCNK9 block conf inactive | Kir21 sel inactive | HEK293 Tl ctr inactive
CC1CCCCC1NC(=O)NC(=O)COC(=O)c1ccc(OC(F)F)cc1 (stereo unspecified)	none (no result: KCNK9 block, hERG rescue, KCNQ1 block, Kir21 inh, KCNQ1 act)
Cc1cc(C)c(-c2csc(NC(=O)/C=C/c3cccs3)n2)c(C)c1	none | KCNK9 block conf inactive | Kir21 sel inactive | HEK293 Tl ctr inactive
Cc1[nH]c2ccc(C(=O)NCCN3CCOCC3)cc2c1C	none
O=C(CCC1CCCC1)Nc1cccn(Cc2ccccc2Br)c1=O	none | KCNK9 block conf inactive | Kir21 sel inactive | HEK293 Tl ctr 26%
Cc1ccc(S(=O)(=O)Nc2ccccc2C(=O)N2CCCCC2C)c(C)c1NS(C)(=O)=O (stereo unspecified)	none
O=C(Cc1c(Cl)cccc1Cl)OCC(=O)N1CCc2ccccc2C1	none | KCNK9 block conf inactive | Kir21 sel inactive | HEK293 Tl ctr inactive
CC(NC(=O)CCCCCCN1C(=O)c2ccccc2C1=O)c1ccc2c(c1)CCCC2 (stereo unspecified)	none | KCNK9 block conf inactive | Kir21 sel inactive | HEK293 Tl ctr inactive
COc1ccc(-n2nc([N+](=O)[O-])c(=NCCc3ccc(C)cc3)n2O)cc1	none | KCNK9 block conf inactive | Kir21 sel inactive | HEK293 Tl ctr inactive
CCOC(=O)c1c(NC(=O)CSc2nnc3ccccn23)sc2c1CCC2	none
Cc1cc(Cl)ccc1C(=O)C1CCCN(C(=O)c2cnsn2)C1 (stereo unspecified)	none | KCNK9 block conf inactive | Kir21 sel inactive | HEK293 Tl ctr inactive
O=C(O)c1ccc(N/N=C/c2ccc(-c3ccc(Cl)cc3Cl)o2)cc1	none | KCNK9 block conf inactive | Kir21 sel inactive | HEK293 Tl ctr inactive
O=c1/c(=C\c2cccc(O)c2)sc2nc(-c3ccccc3)c(-c3ccccc3)n12	KCNK9 block -10 | KCNK9 block conf 43% | Kir21 sel inactive | HEK293 Tl ctr 28%
CSc1ccccc1NC(=O)NCCCl	none
COc1ccc(CCC(C)NC(=O)Cc2ccc(OC)c(OC)c2)c(OC)c1 (stereo unspecified)	none
O=C(NC(=S)N1CCN(c2ccccc2)CC1)c1ccco1	none (no result: KCNK9 block, hERG rescue, KCNQ1 block, Kir21 inh, KCNQ1 act)
COc1ccc(CN2CCN(Cc3cccc(Oc4ccccc4)c3)CC2)c(OC)c1OC	none | KCNK9 block conf inactive | Kir21 sel inactive | HEK293 Tl ctr inactive
CCC(=O)N1CCN(c2ccccc2NC(=O)COc2cc(C)ccc2C(C)C)CC1	KCNK9 block -8.22 | KCNK9 block conf 46.0% | Kir21 sel inactive | HEK293 Tl ctr 28.5%
COc1ccccc1NC(=O)Nc1nc(CC(=O)NCc2ccccn2)cs1	none
N#CC1=C(SCC(=O)Nc2ccc(C(=O)O)cc2)NC(=O)CC1c1ccco1 (stereo unspecified)	none
CC1CC(C)(C)N(C(=O)CN2CCN(C)CC2)c2ccccc21 (stereo unspecified)	none
O=C(Nc1cccnc1)c1c(F)c(F)c(F)c(F)c1F	none
Nc1c(C(=O)c2ccccc2)sc(Nc2ccccc2)c1S(=O)(=O)c1ccccc1	none | KCNK9 block conf inactive | Kir21 sel inactive | HEK293 Tl ctr inactive
CC(C)C(C)NC(=O)COc1ccc(-c2ccccc2)cc1 (stereo unspecified)	KCNK9 block -9.86 | KCNK9 block conf 34.0% | Kir21 sel inactive | HEK293 Tl ctr inactive
CN(CC(=O)Nc1cccc(F)c1)C(=O)c1ccccc1Cc1ccccc1	none
COc1ccccc1/C=C/CN1CCCC(CO)(Cc2cccc(Cl)c2)C1 (stereo unspecified)	none | KCNK9 block conf inactive | Kir21 sel inactive | HEK293 Tl ctr inactive
COc1ccc(C(=O)CSc2ccc(-c3ccccc3)nn2)cc1	none | KCNK9 block conf inactive | Kir21 sel inactive | HEK293 Tl ctr inactive
COc1cccc(/C=C(/C(=O)OCC(=O)NC2CCCC(C)C2C)c2ccccc2)c1 (stereo unspecified)	KCNK9 block -9.3, KCNQ1 block 10 | KCNK9 block conf 43% | Kir21 sel inactive | HEK293 Tl ctr 44%
Cc1cccc(C(=O)Nc2ccc(C(=O)c3ccccc3)cc2)c1	KCNK9 block -15.2 | KCNK9 block conf 60.0% | Kir21 sel inactive | HEK293 Tl ctr 27.0%
